These results are taken from article PMC5795597 (Journal of medicinal chemistry, 2017).

Data set [1] can be described thus: In vitro plasma stability / metabolite identification. In kind it is in vitro ADME. The note with it: 10 μM, 37 °C, 60 min incubation. The procedure, abridged: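 Mouse plasma was spiked at 10 μM and shaken at 37 °C. Triplicate aliquots at 0 and 60 min were quenched with 2 volumes of ice-cold acetonitrile containing 5 μM losartan, then centrifuged at 12000g for 10 min. Supernatant was diluted 1:1 with water. Parent loss and metabolites were tracked by C18 LC–ESI-TOF MS.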

For data set [2] the following is noted: cited from earlier work.
Data set [3] in a line: Plasma levels of 1 after single oral dose in mice. In kind it is in vivo, mouse. The note with it: dose equivalent of 10 mg/kg of 1, plasma 30 min after administration. In a few lines:
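Male CD-1 mice (25–30 g) got a single oral dose of 10 mg/kg parent equivalent in 50 mM HEPES-buffered saline, pH 7.4, made the same day. At 30 min, mice were killed with pentobarbital and blood taken by cardiac puncture into heparin. Plasma (200g, 15 min; stored −80 °C) was assayed by C18 LC-MS/MS, parent transition 279.986 > 203.066/247.173, losartan internal standard. Mean ± SEM, n = 3.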

The subject of data set [4] is rat chronic constriction injury model of neuropathic pain. Put plainly: Chronic constrictive injury. The data set is classed as in vivo. The following applies: rat CCI. The procedure, abridged: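 Male Sprague–Dawley rats (200–250 g, n = 10–15/group) received four loose chromic gut ligatures, 1 mm apart, on the sciatic nerve. From day 10 post-surgery, hind-paw withdrawal latency to a plantar thermal stimulus was read to 0.1 s (normal response within 15 s). Difference score: nonligated minus ligated. Sessions twice weekly, 3 days apart. Daily oral gavage, 1 h pre-test. Gabapentin 50/100 mg/kg po as control. Student's t-test.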

Data set [5] concerns the target rhGCPII (Homo sapiens, UniProt Q04609). Description: GCPII radioenzymatic inhibition assay with 3H-NAAG. In kind it is biochemical. The note with it: relative to compound 1. In a few lines: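 Recombinant human GCPII was started with a mix of 0.31 μM NAAG plus 15 nM 3H-NAAG (concentrations in the added mix). After 20 min, the reaction was stopped with 200 mM potassium phosphate, 50 mM EDTA and 2 mM β-mercaptoethanol, pH 7.4. Released glutamate was isolated by ion exchange and counted by scintillation. IC50 was fitted from inhibition curves.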

Data set [6] is described as follows: Stability under GCPII enzyme assay conditions. In kind it is physicochemical. The following applies: 30 m in aqueous buffer; pH 8.0.

Sequence of rhGCPII (Q04609 whole entry): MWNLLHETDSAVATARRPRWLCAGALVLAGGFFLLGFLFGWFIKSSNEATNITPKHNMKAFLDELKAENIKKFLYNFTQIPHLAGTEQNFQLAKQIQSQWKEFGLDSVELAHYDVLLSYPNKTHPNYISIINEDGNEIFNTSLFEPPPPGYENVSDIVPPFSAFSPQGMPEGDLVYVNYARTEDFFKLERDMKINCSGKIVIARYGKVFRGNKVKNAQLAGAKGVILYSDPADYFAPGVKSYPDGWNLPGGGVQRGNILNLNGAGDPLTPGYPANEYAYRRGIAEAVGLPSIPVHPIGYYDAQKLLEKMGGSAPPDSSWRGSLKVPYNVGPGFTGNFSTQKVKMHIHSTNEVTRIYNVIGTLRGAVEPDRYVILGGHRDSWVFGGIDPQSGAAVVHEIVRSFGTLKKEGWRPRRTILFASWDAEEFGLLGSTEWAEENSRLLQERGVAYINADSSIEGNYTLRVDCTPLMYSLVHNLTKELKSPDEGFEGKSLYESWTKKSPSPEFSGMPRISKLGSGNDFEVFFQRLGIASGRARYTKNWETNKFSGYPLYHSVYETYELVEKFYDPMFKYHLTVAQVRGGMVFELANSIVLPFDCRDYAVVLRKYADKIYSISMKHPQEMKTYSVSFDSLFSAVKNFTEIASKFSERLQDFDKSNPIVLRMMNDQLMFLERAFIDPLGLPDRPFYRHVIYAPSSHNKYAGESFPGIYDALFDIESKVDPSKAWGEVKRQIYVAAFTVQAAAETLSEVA

As for `O=C(CCC(Cc1ccc(C(=O)O)cc1)C(=O)O)NO` (stereo not drawn) [Compound 1, 4-Carboxy-α-[3-(hydroxyamino)-3-oxopropyl]-benzenepropanoic acid], the “stability / bioconversion in mouse plasma (in words)” value (“stability / bioconversion” for short) in data set [1] is reported as “completely stable”. In addition, in data set [2], the “distribution to sciatic nerves (in words)” value was “good distribution to sciatic nerves”.
With `CC(=O)ONC(=O)CCC(Cc1ccc(C(=O)O)cc1)C(=O)O` (stereo not shown) [Compound 7, 4-(5-(Acetoxyamino)-2-carboxy-5-oxopentyl)benzoic Acid], in data set [3], the “plasma levels of 1 following oral administration of prodrug (in words)” value (“plasma levels” below) was “equal or higher”.
As for `CC(=O)Oc1ccc(CONC(=O)CCC(Cc2ccc(C(=O)O)cc2)C(=O)O)cc1` (stereo not shown) [Compound 12, 4-(5-(((4-Acetoxybenzyl)oxy)amino)-2-carboxy-5-oxopentyl)-benzoic Acid], the “plasma levels” value in data set [3] is reported as “equal or higher”. Also, in data set [1], the “stability / bioconversion” value is listed as “complete conversion of prodrug 12 to 1”. Besides, the “effect on absolute latency of the sham operated side” value in data set [4] (4.6 mg/kg/day po) is “no significant effect”. For the same compound, the “first day of significantly reduced thermal hyperalgesia” value in data set [4] (12 at 4.6 mg/kg/day po (3 mg/kg equivalent of 1)) worked out at 4 days.
Take `Cc1oc(=O)oc1CONC(=O)CCC(Cc1ccc(C(=O)O)cc1)C(=O)O` (stereo not shown) [Compound 17, 4-(2-Carboxy-5-(((5-methyl-2-oxo-1,3-dioxol-4-yl)methoxy)-amino)-5-oxopentyl)benzoic Acid]: the “fold less potency compared to 1 (GCPII inhibition)” value in data set [5] came to 12 fold. Further, the “plasma levels” value in data set [3] is reported as “equal or higher”. The “stability under GCPII enzyme assay conditions (in words)” value in data set [6] is “partial hydrolysis to 1”.
Turning to `CCOC(=O)c1ccc(CC(CCC(=O)NOCc2ccc(OC(C)=O)cc2)C(=O)O)cc1` (stereo not shown) [Compound 23, 5-(((4-Acetoxybenzyl)oxy)amino)-2-(4-(ethoxycarbonyl)benzyl)-5-oxopentanoic Acid], in data set [1], the “stability / bioconversion” value is on record as “not converted into 1”.
The same measure, in the same setting: the result for `CC(=O)Oc1ccc(CONC(=O)CCC(Cc2ccc(C(=O)OCOC(=O)OC(C)C)cc2)C(=O)O)cc1` (stereo not shown) [Compound 30, 5-(((4-Acetoxybenzyl)oxy)amino)-2-(4-((((isopropoxycarbonyl)-oxy)methoxy)carbonyl)benzyl)-5-oxopentanoic Acid] reads “completely hydrolyzed”.
Turning to `NCC1(CC(=O)O)CCCCC1` [gabapentin, reference compound], the “reversal of allodynia (positive control)” value in data set [4] (100 mg/kg po daily, maintained throughout the dosing period) is recorded as “significantly reversed allodynia”.
